Reference: ChEMBL document CHEMBL3227960, “Inhibition of uptake of catecholamines by benzylamine derivatives” (J Med Chem, 1979)

Tests used:
[1] = molecular target: Sodium-dependent dopamine transporter (Rattus norvegicus, UniProt P23977); experiment: Inhibition of [3H]dopamine reuptake at DAT in Sprague-Dawley rat brain striatal synaptosomes incubated for 5 mins prior to [3H]dopamine addition measured after 3 mins by scintillation counting analysis; format: subcellular; details: read-out: I50
How it was run: (§1)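 Crude P2 synaptosomes from male Sprague-Dawley rat striatum (dopamine) or cerebral cortex (norepinephrine), prepared at 0 °C in 0.32 M sucrose. Tritiated substrate 0.1 μM, 37 °C. Uptake quenched with cold saline plus 100 μM unlabelled substrate, then filtered. 0 °C blanks subtracted. Three inhibitor concentrations, each in triplicate. I50 taken where A0/A1 = 2, by linear regression against concentration.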

[2] = Inhibition of [3H]norepinephrine reuptake at NET in Sprague-Dawley rat brain cortical synaptosomes incubated for 5 mins prior to [3H]norepinephrine addition measured after 3 mins by scintillation counting analysis; format: subcellular; details: read-out: I50; how it was run: as §1

Chain of Sodium-dependent dopamine transporter (P23977 whole entry): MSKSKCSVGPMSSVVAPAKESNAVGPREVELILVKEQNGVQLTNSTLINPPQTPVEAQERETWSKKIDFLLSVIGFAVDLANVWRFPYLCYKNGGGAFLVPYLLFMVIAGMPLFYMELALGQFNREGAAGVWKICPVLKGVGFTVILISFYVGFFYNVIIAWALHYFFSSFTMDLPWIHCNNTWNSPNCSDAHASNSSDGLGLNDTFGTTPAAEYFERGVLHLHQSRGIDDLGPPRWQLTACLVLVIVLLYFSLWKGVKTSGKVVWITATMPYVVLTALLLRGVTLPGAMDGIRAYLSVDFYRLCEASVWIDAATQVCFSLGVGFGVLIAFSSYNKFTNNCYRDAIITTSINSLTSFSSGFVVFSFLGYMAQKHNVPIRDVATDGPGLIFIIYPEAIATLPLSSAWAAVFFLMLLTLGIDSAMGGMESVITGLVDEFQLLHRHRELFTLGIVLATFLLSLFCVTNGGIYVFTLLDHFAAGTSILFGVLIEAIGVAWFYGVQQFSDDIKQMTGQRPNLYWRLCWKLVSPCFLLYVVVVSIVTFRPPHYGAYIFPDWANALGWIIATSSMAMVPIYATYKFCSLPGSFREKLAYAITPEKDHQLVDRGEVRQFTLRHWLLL

Structure (SMILES) | IC50 [1] [µM] | IC50 [2] [µM]
CCN(CCCl)Cc1ccccc1Br | 5.87 | 0.05
ClCCNCc1ccccc1Br | 326 | 50.2
CCN(CCO)Cc1ccccc1Br | 640 | 78
CCN(CCO)Cc1ccccc1C | 1050 | 137
CCN(CCCl)Cc1cccc(C)c1 | 28.6 | 0.77
CCN(CCO)Cc1cccc(C)c1 | 250 | 49
CCN(CCCl)Cc1ccc(C)cc1 | 78.4 | 3.05
CCN(CCCl)Cc1ccccc1OC | 303 | 31.1
CCN(CCCl)Cc1cccc(OC)c1 | 127 | 23.2
CCN(CCCl)Cc1ccc(OC)cc1 | 147 | 29.8
